Columns and labels:
[1] = system: WT RIPK1; assay: in vitro kinase assay, WT RIPK1; format: biochemical, human; details: 100 μM ATP, 30 °C, 30 min, p-RIPK1-S166 immunoblot
[2] = system: mutant RIPK1-P195A; assay: in vitro kinase assay, RIPK1-P195A; format: biochemical, human; details: 100 μM ATP, 30 °C, 30 min, p-RIPK1-S166 immunoblot
[3] = system: monocytes; details: cited from earlier work
[4] = system: cIAP1; details: cited from earlier work
[5] = system: MEFs; assay: cell death with EGLN inhibitor, MEFs; format: cell-based, mouse
Method in brief: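 MEFs in DMEM/10% FBS/1% penicillin-streptomycin were treated with graded test compound concentrations. Cell death was measured by propidium iodide uptake, counting PI-positive versus total cells by fluorescence microscopy (mean ± s.d., n = 3 biological samples). p-RIPK1-S166 and p-MLKL-S345 were immunoblotted across the concentration series after 48 h, and at 400 μM over a time course.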

[6] = system: RIPK1, RIPK3 and MLKL activation; assay: RIPK1, RIPK3 and MLKL activation by EGLN inhibitors; format: cell-based, mouse; details: MEFs; for concentration needed to activate RIPK1 and necroptosis: concentration series; for hallmarks of RIPK1, RIPK3 and MLKL activation, inhibitor alone: immunoblotting
[7] = system: HT-29 cells; assay: RIPK1 activation and necroptosis by FG-4592, HT-29 cells; format: cell-based
[8] = system: Mlkl knockout cells; assay: FG-4592-induced cell death in WT and Mlkl knockout cells; format: cell-based; details: n = 3
[9] = system: Pro195 hydroxylation of RIPK1; assay: RIPK1 Pro195/Pro196 hydroxylation in cells; format: cell-based; details: high doses only
[10] = system: proline hydroxylation of RIPK1 at Pro196; assay: RIPK1 Pro196 hydroxylation in mouse liver in vivo; details: WT mouse liver; i.p. 50 or 250 mg kg^−1 every 24 h for 2 d; n = 3
[11] = system: MEFs; assay: TSZ-induced cell death with FG-4592, MEFs; format: cell-based, mouse; details: FG-4592 200 μM; TNFα 10 ng/mL, SM164 50 nM, zVAD.fmk 20 μM; n = 3
Method in brief: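 MEFs were given TNFα 10 ng/mL, SM164 50 nM and zVAD.fmk 20 μM, with or without test compound at 200 μM. Cell death was read by propidium iodide uptake: PI-positive and total cells were counted under an inverted fluorescence microscope. n = 3 biological independent samples, mean ± s.d., two-way ANOVA.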

[12] = system: WT and Ripk1 P196A/P196A mice; assay: FG-4592 in WT and Ripk1 P196A/P196A mice; format: in vivo; details: FG-4592 25 mg kg^−1 i.p., 7 days
[13] = system: WT mice (liver); assay: FG-4592 in vivo, WT mice: liver damage, RIPK1 activation, cell death, cytokines
[14] = system: RIPK1 proline hydroxylation (EGLN); assay: RIPK1 proline hydroxylation in cells, pan-hydroxylation antibody; format: cell-based, murine; details: MEFs with Flag-mRIPK1; CoCl2 400 μM, 16 h
Method in brief: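 MEFs were transduced with a Flag-mouse RIPK1 expression vector for 24 h, then treated with CoCl2 (400 μM) for a further 16 h. Lysates were immunoprecipitated with anti-Flag and the complexes immunoblotted with an anti-pan-hydroxylation antibody. Three independent experiments were run.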

[15] = system: EGLN1; assay: in vitro hydroxylation assay with recombinant EGLN1; format: biochemical; details: 37 °C, 1 h, pH 7.5, 50 μM EGLN1, 100 μM substrate; mass spectrometry
[16] = system: pVHL interaction with RIPK1; assay: pVHL-RIPK1 interaction in cells; format: cell-based; details: DFO 200 μM; co-immunoprecipitation
Method in brief: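 RIPK1⁻/⁻ HT-29 cells were infected with expression vectors and treated with DFO 200 μM. Immunocomplexes were washed three times (20 mM Tris pH 8.0, 100 mM NaCl, 1 mM EDTA, 0.5% NP-40), resolved by SDS-PAGE and immunoblotted.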

[17] = system: L929 cells; assay: hypoxia-induced cell death, L929; format: cell-based; details: 1% O2; Nec-1s 25 μM; propidium iodide uptake; n = 3
Method in brief: (§1)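 HT-29 and L929 cells were held at 1% O2 with or without 25 μM Nec-1s; L929 were kept in DMEM with 10% FBS and 1% penicillin/streptomycin. Cell death was measured by propidium iodide uptake, counting PI-positive and total cells under an inverted fluorescence microscope. Values are mean ± s.d., n = 3 biological samples.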

[18] = system: HT-29 cells; assay: hypoxia-induced cell death, HT-29; format: cell-based; details: 1% O2; Nec-1s 25 μM; propidium iodide uptake; n = 3
Method in brief: as §1

[19] = system: Jurkat cells; assay: hypoxia-induced cell death, Jurkat; format: cell-based; details: 1% O2, 48 h; propidium iodide uptake; n = 3
Method in brief: (§2)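 Jurkat, THP-1 and primary fibroblasts were exposed to 1% O2 for 48 h. Cell death was measured by propidium iodide uptake, counting PI-positive and total cells under an inverted fluorescence microscope. Values are mean ± s.d., n = 3 biological samples, compared by unpaired two-tailed t-test.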

[20] = system: THP-1 cells; assay: hypoxia-induced cell death, THP-1; format: cell-based; details: 1% O2, 48 h; propidium iodide uptake; n = 3
Method in brief: as §2

[21] = system: human skin fibroblast cells; assay: hypoxia-induced cell death, human skin fibroblasts; format: cell-based; details: 1% O2, 48 h; primary fibroblasts; propidium iodide uptake; n = 3
Method in brief: as §2

[22] = system: Vhl knockout MEFs; assay: hypoxia-induced necroptosis in Vhl-deleted MEFs; format: cell-based, mouse; details: 1% O2; Nec-1s printed as 25 M; propidium iodide uptake; n = 3
[23] = system: human RIPK1 and RIPK1-P195A mutant; assay: p-RIPK1-S166 in 293T cells overexpressing WT or P195A RIPK1; format: cell-based; details: overexpressed RIPK1, 10 μM Nec-1s, n = 3
[24] = system: primary Ripk1 P196A MEFs; assay: TSZ or TNFα/SM-164-induced cell death and p-RIPK1-S166 in Ripk1 P196A MEFs; format: cell-based, mouse; details: Nec-1s 20 μM, n = 3
[25] = system: Egln1−/− MEFs; assay: TSZ- or TNFα/5z7-induced cell death, Egln1−/− MEFs; format: cell-based, mouse; details: induced by TSZ or by TNFα + 5z7 (200 nM); n = 3
Method in brief: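 Knockout MEFs were given TNFα 10 ng/mL + SM164 50 nM + zVAD.fmk 20 μM, or TNFα 10 ng/mL + 5z7 200 nM, each ± RIPK1-inhibitor test compound. TSZ death was read by PI uptake: PI-positive and total cells counted by fluorescence microscopy. TNFα/5z7 viability was read by ATP-Glo luminescence, background-subtracted, as % of untreated wells. n = 3 biological samples, mean ± s.d., two-way ANOVA.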

[26] = system: 786-O cells; assay: TNFα/5z7/SM-164-induced RDA in 786-O cells; format: cell-based; details: Nec-1s 10 μM; TNFα 10 ng/mL; SM-164 50 nM; 5z7 500 nM; n = 3
Method in brief: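 VHL-deficient 786-O cells were treated with TNFα, 5z7 and SM-164, with or without Nec-1s, for different times. Viability was read by ATP-Glo luminescence, expressed as a percentage of untreated wells after subtracting the blank-well background.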

[27] = system: Ripk1 P196A/P196A mice; assay: Nec-1s in Ripk1 P196A/P196A mice; format: in vivo, mouse; details: Nec-1s in drinking water, 7 d; n = 5-6
[28] = system: Vhl LKO mice (liver); assay: Nec-1s in Vhl LKO mice; format: in vivo, mouse; details: Nec-1s in drinking water, 7 days; n = 6

Which “inhibition of RIPK1 kinase activity” value [1] does the source give for “recombinant pVHL: purified recombinant von Hippel–Lindau protein” here?
Its value is “could dramatically inhibit induction of the kinase activity of WT RIPK1”.

And the “inhibition of RIPK1 kinase activity” value [2]?
Its value is “but not mutant RIPK1-P195A”.

What does the source list for `COC(=O)CNC(=O)C(=O)OC` [dimethyloxalylglycine]?
RIPK1 activation and caspase-independent cell death [3]: induce RIPK1 activation and caspase-independent cell death in monocytes; cIAP1 expression [4]: caused a decrease in cellular inhibitor of apoptosis protein-1 (cIAP1) expression

For `Cc1nc(C(=O)NCC(=O)O)c(O)c2ccc(Oc3ccccc3)cc12` [FG-4592], which “sensitization to hypoxia-induced cell death” value ([5]; 1% O2 with or without 200 μM FG-4592, n = 3) is on record?
The value was “could sensitize cell death induced by hypoxia”.

What about the “RIPK1 activation and necroptosis” value ([5]; MEFs, relatively high concentration, up to 400 μM at indicated times, 48 h) of the same compound?
The value was “activated RIPK1 and induced necroptosis”.

What about the “concentration needed to activate RIPK1 and necroptosis” value [6] of the same compound?
The value was “Only high concentrations”.

What about the “RIPK1 activation and necroptosis” value ([7]; relatively high concentration) of the same compound?
Its value is “activated RIPK1 and induced necroptosis”.

What about the “effect of Mlkl deletion on FG-4592-induced cell death” value [8] of the same compound?
Its value is “deletion of Mlkl decreased cell death induced by FG-4592 treatment”.

And the “RIPK1 hydroxylation, RIPK1 activity and cell death, dose dependence” value [9]?
The value was “led to a decrease in the hydroxylation of RIPK1 and corresponding increases in RIPK1 activity and cell death”.

And the “RIPK1 Pro196 hydroxylation in vivo” value [10]?
Its value is “can also reduce the proline hydroxylation of RIPK1 at Pro196 in vivo”.

And the “sensitization to TSZ-induced cell death” value [11]?
Its value is “could sensitize cells to cell death induced by TSZ treatment”.

What about the “HIF pathway induction, RIPK1 activation and cell death” value [12] of the same compound?
The value was “can only induce the HIF pathway, without induction of RIPK1 activation and cell death”.

What about the “liver damage, TUNEL^+ cells and p-RIPK1-S166 in liver” value ([13]; FG-4592 250 mg kg^−1 i.p., every 24 h for 2 d) of the same compound?
Its value is “caused substantial liver damage, with a large number of TUNEL^+ cells and increased p-RIPK1-S166”.

And the “RIPK1 activation or cell death in liver” value ([13]; FG-4592 25 or 50 mg kg^−1 i.p., n = 5)?
The value was “did not induce RIPK1 activation or cell death”.

For `[Cl][Co][Cl]` [CoCl2, cobalt chloride], which “hallmarks of RIPK1, RIPK3 and MLKL activation, inhibitor alone” value [6] is on record?
Its value is “showed the hallmarks of RIPK1, RIPK3 and MLKL activation”.

And the “concentration needed to activate RIPK1 and necroptosis” value [6]?
The value was “Only high concentrations”.

What about the “RIPK1 proline hydroxylation (pan-hydroxylation antibody)” value [14] of the same compound?
Its value is “could be blocked”.

Which “hydroxylation by recombinant EGLN1” value [15] does the source give for “KNGGTLYYMAPEHLNDVNAKP [synthetic RIPK1 peptide]” here?
Its value is “recombinant EGLN1 hydroxylated a synthetic RIPK1 peptide containing Pro195”.

Which results are given for `CC(=O)N(O)CCCCCNC(=O)CCC(=O)N(O)CCCCCNC(=O)CCC(=O)N(O)CCCCCN` [DFO, deferoxamine]?
hallmarks of RIPK1, RIPK3 and MLKL activation, inhibitor alone [6]: showed the hallmarks of RIPK1, RIPK3 and MLKL activation; concentration needed to activate RIPK1 and necroptosis [6]: Only high concentrations; pVHL interaction with RIPK1 [16]: markedly decreased pVHL interaction with RIPK1 in cells

Which “suppression of FG-4592-induced cell death” value ([7]; 10 μM necrosulfonamide, 48 h, n = 3) does the source give for `COc1nccnc1NS(=O)(=O)c1ccc(NC(=O)/C=C/c2ccc([N+](=O)[O-])s2)cc1` [necrosulfonamide] here?
Its value is “can also suppress cell death induced by treatment with FG-4592 in HT-29 cells”.

What does the source list for `CN1C(=O)NC(Cc2c[nH]c3c(Cl)cccc23)C1=O` (centres unmarked) [Nec-1s, necrostatin-1s]?
hypoxia-induced cell death with Nec-1s [17]: decreased; hypoxia-induced cell death with Nec-1s [18]: decreased; hypoxia-induced cell death with Nec-1s [19]: decreased; hypoxia-induced cell death with Nec-1s [20]: decreased; hypoxia-induced cell death with Nec-1s [21]: decreased; hypoxia-induced necroptosis in Vhl-deleted MEFs with Nec-1s [22]: could be decreased with the administration of Nec-1s; inhibition of p-RIPK1-S166 (WT and P195A RIPK1) [23]: effectively inhibited; increased cell death and RIPK1 activation with Nec-1s [24]: both the increased cell death and RIPK1 activation were inhibited; cell death of Egln1−/− MEFs with Nec-1s [25]: blocked the cell death of Egln1^−/− MEFs induced by either TSZ or a combination of TNFα and 5z7; RDA induced by TNFα, 5z7 and SM-164 with Nec-1s [26]: could be blocked by Nec-1s; cell death and inflammation in Ripk1 P196A/P196A mice with Nec-1s [27]: decreased cell death and inflammation in Ripk1^P196A/P196A mice; RIPK1 activation, cell death and inflammation in Vhl LKO mice [28]: blocked RIPK1 activation, cell death and inflammation in Vhl hepatocyte-specific knockout mice
